Experimental data as given in PubChem BioAssay.
Calls of active or inactive are those of the source.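 The calls were made as follows, unless noted: active = viability at or under a set limit in both replicates, limit being median viability minus 3 SD (cut at about 48% in these data, passing the limit was not always enough); inconclusive = at or under the limit in just one replicate; inactive = at or above the limit in both replicates.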

Experiments:
[1] = reducers of endogenous Her2 protein level, primary screen, SKBR3 breast tumor cells, AlphaScreen, ATP viability (AID 461;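 active = Her2 level under about 52% in both replicate screens, with viability over 70% of control, limit read from the data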;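 as to Her2 level: lower value means less Her2 protein in the cells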;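 as to viability: percent of carrier control wells set as 100% viability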); details: 18-24 h, measured here: SKBR3 viability, ATP luminescence, at 10 µM
[2] = target: Receptor tyrosine-protein kinase erbB-2 (Homo sapiens) (UniProt P04626); test: as above; details: 18-24 h, at 10 µM, stronger effect = lower value
Chain of Receptor tyrosine-protein kinase erbB-2 (Homo sapiens) (P04626 whole entry, looked up): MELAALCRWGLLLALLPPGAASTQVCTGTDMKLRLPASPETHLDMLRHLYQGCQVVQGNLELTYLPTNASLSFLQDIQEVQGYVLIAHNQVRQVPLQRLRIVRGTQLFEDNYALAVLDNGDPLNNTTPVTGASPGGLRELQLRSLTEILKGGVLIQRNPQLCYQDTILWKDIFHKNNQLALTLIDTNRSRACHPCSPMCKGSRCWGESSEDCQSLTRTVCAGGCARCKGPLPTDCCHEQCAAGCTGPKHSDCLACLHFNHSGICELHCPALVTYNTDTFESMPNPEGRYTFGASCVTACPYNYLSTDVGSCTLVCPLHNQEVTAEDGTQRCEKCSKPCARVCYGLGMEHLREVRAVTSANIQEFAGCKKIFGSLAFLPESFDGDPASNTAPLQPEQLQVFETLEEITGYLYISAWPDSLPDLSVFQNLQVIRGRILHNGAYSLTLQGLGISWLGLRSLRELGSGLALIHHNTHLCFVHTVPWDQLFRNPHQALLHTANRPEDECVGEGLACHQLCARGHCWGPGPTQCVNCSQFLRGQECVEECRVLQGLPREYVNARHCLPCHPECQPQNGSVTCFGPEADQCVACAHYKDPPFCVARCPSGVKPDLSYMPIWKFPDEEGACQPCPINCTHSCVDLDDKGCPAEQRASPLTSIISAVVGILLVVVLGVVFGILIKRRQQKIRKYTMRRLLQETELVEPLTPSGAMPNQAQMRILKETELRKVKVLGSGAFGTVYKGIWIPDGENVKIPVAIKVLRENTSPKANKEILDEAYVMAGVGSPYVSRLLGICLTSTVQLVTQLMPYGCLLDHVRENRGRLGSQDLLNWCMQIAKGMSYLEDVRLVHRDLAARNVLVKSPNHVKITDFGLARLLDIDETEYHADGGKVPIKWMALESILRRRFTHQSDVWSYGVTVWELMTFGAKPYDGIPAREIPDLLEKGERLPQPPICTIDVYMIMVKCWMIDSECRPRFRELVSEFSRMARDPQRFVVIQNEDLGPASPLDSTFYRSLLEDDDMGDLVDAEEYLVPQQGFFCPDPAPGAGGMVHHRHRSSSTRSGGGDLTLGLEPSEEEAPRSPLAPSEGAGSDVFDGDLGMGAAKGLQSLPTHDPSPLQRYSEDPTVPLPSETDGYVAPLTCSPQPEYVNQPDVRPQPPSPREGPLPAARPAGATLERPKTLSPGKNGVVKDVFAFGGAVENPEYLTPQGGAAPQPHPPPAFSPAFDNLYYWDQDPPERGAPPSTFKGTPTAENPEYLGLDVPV

[3] = SK-BR-3 cell growth inhibitors, pilot screen, 24 h, human (AID 572;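 active = viability at or below 10% of carrier control in both of two separate runs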;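 also: compound exposure lasted between 18 and 24 h rather than exactly 24 h; 100% = carrier-treated control wells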); details: SK-BR-3 viability, CellTiter-Glo luminescence, at 10 µM, stronger effect = lower value
[4] = HUVEC growth inhibition – cell-based, human, primary screen (AID 575;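 active = viability at or below 30% in both replicate assays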;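 also: 100% = median of untreated cell wells with 0.1% DMSO on each plate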); details: HUVEC proliferation, CellTiter-Glo luminescence, 72 h; at 10 µM; stronger effect = lower value
Procedure, shortened: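 Material: primary human umbilical vein endothelial cells / Schedule: 72 h exposure, 37 °C, 5% CO2, 30 min RT equilibration / Signal: ATP-based CellTiter-Glo luminescent read / Read-out basis: percent of median DMSO-control luminescence / Control set: 32 DMSO-only cell-control wells (high), 32 MePR drug-control wells (low) per plate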

[5] = growth inhibitors of H69AR lung tumor, primary screen, human, duplicate replicates (AID 580); details: H69AR lung tumor cells viability, ATP luminescence, 72 h; at 10 µM; stronger effect = lower value;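 also: 100% = mean luminescence of untreated wells and 0% = no signal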
[6] = reversal of MRP1-mediated doxorubicin resistance, pilot screen, H69AR cells, doxorubicin co-treatment (AID 601;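 active = viability loss from added drug above about 55%, and viability with drug at most 40%, in both replicates, limit read from the data, passing the limit was not always enough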); details: CellTiter-Glo, 72 h, at 10 µM; for differential viability (reversal): stronger effect = higher value
[7] = 384-well plate pilot, post-Golgi transport modulator project, inhibition of yeast transport mutant growth (AID 636; in the data active = inhibition above about 31%); details: absorbance 615 nm, about 18 h, stronger effect = higher value
[8] = growth suppression of yeast trafficking mutant, preliminary HTS, modulators of trafficking downstream of Golgi apparatus project, 1536-format plate, OD 615 nm (AID 637; in the data active = inhibition above about 30%); details: yeast transport mutant growth, absorbance 615 nm, 18 h; stronger effect = higher value
[9] = H69AR cells + 2 uM doxorubicin, measured here: viability with 2 uM doxorubicin, stronger effect = lower value
[10] = H69AR cells, compound alone cytotoxicity

Structure (SMILES)	viability [1]	Her2 level [2]	viability [3]	viability [4]	viability [5]	differential viability (reversal) ([6]; H69AR cells + 2 uM doxorubicin)	viability [6, 9]	viability [6, 10]	inhibition [7]	inhibition [8]
CC(=O)c1ccc(NC(=O)c2noc3c2CCCCC3)cc1	126%	88% (inactive)	126% (inactive)	114% (inactive)	98% (inactive)	17.3% (inactive)	80.6%	98%	-5.26% (inactive)	0.73% (inactive)
CCN(CC)c1ccc(NC(=O)c2[nH]c(C)c(C(C)=O)c2C)c(C)c1	92.5%	91% (inactive)	92.5% (inactive)	93.1% (inactive)	74.8% (inactive)	-1.04% (inactive)	75.9%	74.8%	-0.39% (inactive)	-8.06% (inactive)
COc1ccc(N2CCN(c3nc4c(c(=O)[nH]c(=O)n4C)n3CCCc3ccccc3)CC2)cc1	120%	102% (inactive)	120% (inactive)	94% (inactive)	84.9% (inactive)	-2.09% (inactive)	87%	84.9%	-6.8% (inactive)	0.48% (inactive)
Cc1ccc(NC(=O)c2ccccc2O)cc1	93.5%	87.5% (inactive)	93.5% (inactive)	86.9% (inactive)	89.2% (inactive)	-0.22% (inactive)	89.4%	89.2%	-1.49% (inactive)	-2.7% (inactive)
COc1cccc(C2=Nn3c(nnc3-c3ccccc3O)SC2)c1	100%	61% (inactive)	100% (inactive)	89.4% (inactive)	67.2% (inactive)	-18.5% (inactive)	85.7%	67.2%	-3.16% (inactive)	-2.83% (inactive)
Nc1nc(CN2CCN(Cc3ccc4c(c3)OCO4)CC2)nc(Nc2ccccc2)n1	102%	92.5% (inactive)	102% (inactive)	114% (inactive)	97.4% (inactive)	13% (inactive)	84.4%	97.4%	-2.76% (inactive)	5.48% (inactive)
CCNc1nc(OC)nc(Oc2ccc(=O)n(-c3ccccc3)n2)n1	96%	86.5% (inactive)	96% (inactive)	106% (inactive)	96.4% (inactive)	10.6% (inactive)	85.8%	96.4%	-8.51% (inactive)	2% (inactive)
OCCN1CCN(CC(O)COc2ccc3ccccc3c2)CC1 (stereo not given)	88.5%	82% (inactive)	88.5% (inactive)	92.8% (inactive)	102% (inactive)	10% (inactive)	92.3%	102%	-4.8% (inactive)	5.25% (inactive)
Cc1nc(C)c(C(=O)Nc2ccc(C)c(F)c2)o1	92%	80% (inactive)	92% (inactive)	117% (inactive)	94.8% (inactive)	15.5% (inactive)	79.3%	94.8%	-5.54% (inactive)	1% (inactive)
Cc1csc(SCC(=O)NC(=O)NCc2ccccc2)n1	108%	90.5% (inactive)	108% (inactive)	103% (inactive)	95.2% (inactive)	-0.125% (inactive)	95.3%	95.2%	-6.67% (inactive)	2.3% (inactive)
CCOC(=O)c1cc2sccc2n1Cc1ccccc1	100%	116% (inactive)	100% (inactive)	97.9% (inactive)	96% (inactive)	15.4% (inactive)	80.7%	96%	-2.8% (inactive)	1.8% (inactive)
Cc1cccc(NC(=O)CSc2nnc(-c3cc(C)n(-c4ccccc4)c3C)o2)c1C	115%	91% (inactive)	115% (inactive)	66.3% (inactive)	76.2% (inactive)	-3.98% (inactive)	80.2%	76.2%	0.26% (inactive)	-6.03% (inactive)
CCSc1ccccc1C(=O)Nc1cccc(OC)c1	110%	97% (inactive)	110% (inactive)	115% (inactive)	98.4% (inactive)	11.7% (inactive)	86.6%	98.4%	-8.49% (inactive)	-3.33% (inactive)
COc1ccc(-c2noc(CN(C(=O)C(C)(C)C)C(C)C)n2)cc1	96%	102% (inactive)	96% (inactive)	102% (inactive)	109% (inactive)	17.6% (inactive)	91.3%	109%	-4.61% (inactive)	-6.83% (inactive)
CC(C)NC(=O)CSc1nc2ccccc2n1-c1ccccc1	88.5%	101% (inactive)	88.5% (inactive)	100% (inactive)	84.3% (inactive)	-8.05% (inactive)	92.4%	84.3%	2.86% (inactive)	-4.13% (inactive)
O=C(c1cc2ccccc2oc1=O)N1CCSC1c1ccco1 (stereo not given)	100%	93.5% (inactive)	100% (inactive)	97.5% (inactive)	91.5% (inactive)	6.19% (inactive)	85.3%	91.5%	-8.4% (inactive)	5.74% (inactive)

Structure (SMILES)	viability [1]	Her2 level [2]	viability [3]	viability [4]	viability [5]	differential viability (reversal) ([6]; H69AR cells + 2 uM doxorubicin)	viability [6, 9]	viability [6, 10]	inhibition [7]	inhibition [8]
O=C1CCC(=O)N1OCCCCOc1ccccc1	123%	93% (inactive)	123% (inactive)	107% (inactive)	96.2% (inactive)	5.21% (inactive)	91%	96.2%	-3.55% (inactive)	0.48% (inactive)
O=C(CSc1ncnc2sc3c(c12)CCCCC3)NCc1ccco1	92.5%	61% (inactive)	92.5% (inactive)	41.3% (inactive)	18% (active)	-52.1% (inactive)	70.1%	18%	-2.63% (inactive)	-3.65% (inactive)
CC(=O)N1CCc2cc(S(=O)(=O)NCCC3=CCCCC3)ccc21	108%	85% (inactive)	108% (inactive)	64% (inactive)	91.1% (inactive)	-7.85% (inactive)	99%	91.1%	-3.29% (inactive)	-2.22% (inactive)
CCCN(C(=O)CSc1nnc(-c2ccoc2C)n1N)C1CCS(=O)(=O)C1 (stereo not given)	86.5%	88.5% (inactive)	86.5% (inactive)	79.7% (inactive)	94.8% (inactive)	7.94% (inactive)	86.9%	94.8%	-2.6% (inactive)	2.13% (inactive)
Cc1cc(C)cc(NS(=O)(=O)c2ccc3[nH]cc(C(=O)NCc4ccco4)c(=O)c3c2)c1	97%	87% (inactive)	97% (inactive)	19% (active)	41.1% (active)	-35.9% (inactive)	77%	41.1%	-5.39% (inactive)	1.45% (inactive)
COc1ccc(S(=O)(=O)n2nc(OC(=O)c3ccc(C)cc3)cc2N)cc1	92.5%	72% (inactive)	92.5% (inactive)	91.6% (inactive)	97.7% (inactive)	-7.45% (inactive)	105%	97.7%	-4.47% (inactive)	-5.67% (inactive)
COCCOC(=O)/C=C1/NC(=O)CS1	96.5%	94.5% (inactive)	96.5% (inactive)	106% (inactive)	93.8% (inactive)	4.28% (inactive)	89.6%	93.8%	-5.6% (inactive)	1.48% (inactive)
CCCOc1cccc(-c2nnc(N)s2)c1	102%	121% (inactive)	102% (inactive)	87.4% (inactive)	100% (inactive)	21.6% (inactive)	78.5%	100%	-4.8% (inactive)	-5.56% (inactive)
O=C(OCc1nnc(-c2ccccc2)o1)c1ccc(S(=O)(=O)NCc2ccco2)cc1	99.5%	98% (inactive)	99.5% (inactive)	99.6% (inactive)	53.6% (inactive)	-6.69% (inactive)	60.3%	53.6%	-4.87% (inactive)	-6.36% (inactive)
COc1ccccc1N1CCN(CCCNC(=O)Nc2ccccc2)CC1	129%	83.5% (inactive)	129% (inactive)	84.5% (inactive)	90.3% (inactive)	-1.53% (inactive)	91.8%	90.3%	-2.76% (inactive)	-0.48% (inactive)
CCOC(=O)N1CCN(C(=O)CSc2ncnc3ccccc23)CC1	92%	96% (inactive)	92% (inactive)	87.2% (inactive)	89.1% (inactive)	14.9% (inactive)	74.1%	89.1%	-1.33% (inactive)	0.33% (inactive)
Cn1c2ccc(F)cc2c2ncn(CCN3CCOCC3)c(=O)c21	88.5%	82.5% (inactive)	88.5% (inactive)	98.6% (inactive)	97.4% (inactive)	6.95% (inactive)	90.4%	97.4%	-6% (inactive)	-3.02% (inactive)
O=C(CCCCCn1c(SCc2ccncc2)nc2ccccc2c1=O)NCc1ccco1	80.5%	70.5% (inactive)	80.5% (inactive)	96.9% (inactive)	74.6% (inactive)	-13% (inactive)	87.6%	74.6%	-1.18% (inactive)	-5.71% (inactive)
CN(C)S(=O)(=O)c1ccc(C(=O)N2CCC(c3nc4ccccc4o3)CC2)cc1	82%	83% (inactive)	82% (inactive)	95.1% (inactive)	83% (inactive)	8.86% (inactive)	74.1%	83%	-4.67% (inactive)	-6.07% (inactive)
Nc1c(Sc2ccccc2)c(=O)[nH]c(=O)n1Cc1ccccc1	90.5%	104% (inactive)	90.5% (inactive)	109% (inactive)	102% (inactive)	8.38% (inactive)	93.2%	102%	-5.14% (inactive)	-6% (inactive)
O=C(CSc1nnnn1C1CCCCC1)N1CCc2ccccc21	91%	82.5% (inactive)	91% (inactive)	60.9% (inactive)	87.1% (inactive)	-3.15% (inactive)	90.2%	87.1%	-3.87% (inactive)	-2.79% (inactive)
